These results are taken from ChEMBL document CHEMBL1671680, “Pradimicin S, a highly soluble nonpeptidic small-size carbohydrate-binding antibiotic, is an anti-HIV drug lead for both microbicidal and systemic use” (Antimicrob Agents Chemother, 2010).

A short description of data set [1]: Cytotoxicity against human MT4 cells after 7 days by trypan blue staining. Format: cell-based.
For data set [2], the system named is PBMC. The data set can be described thus: Cytotoxicity against human PBMC cells at 500 uM after 7 days. In kind it is cell-based. Conditions: 168 h. An outline of the steps: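 Mock-infected PHA-stimulated PBMC exposed to compound in RPMI 1640 with 10% FCS and IL-2 (25 U/ml); viability measured by trypan blue staining at day 7.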
A short description of data set [3]: Chemical stability of the compound in PBS solution at 50 degC after 4 days by HPLC. Format: physicochemical. Conditions: buffer, 96 h. The gist of the method: (§1)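 1 mM compound held 4 days in PBS at 50°C, or in 7 mM sodium phosphate pH 4.0 at room temperature; then analysed by reverse-phase HPLC (phosphate/heptanesulfonate pH 3.2 buffer–acetonitrile gradient, 1 ml/min).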

Data set [4] in a line: Chemical stability of the compound in 7mM sodium phosphate buffer after 4 days by HPLC at pH 4. Format: physicochemical. The settings on record: pH 4, 96 h. An outline of the steps: as §1
Data set [5] has as its system Human immunodeficiency virus 1. Description: Ratio of kd for HIV-1 HXB2 gp41 to kd for 3B gp120.
For data set [6], the system named is Human immunodeficiency virus 1. Description: Ratio of ka for HIV-1 3B gp120 to ka for HIV-1 HXB2 gp41.

For `CN[C@@H]1[C@H](O[C@@H]2OC[C@@H](O)[C@H](O)[C@H]2O)[C@@H](O)[C@H](O[C@H]2c3cc(C)c(C(=O)N[C@H](C)C(=O)O)c(O)c3-c3c(cc4c(c3O)C(=O)c3cc(OC)cc(O)c3C4=O)[C@@H]2O)O[C@@H]1C` [PRADIMICIN A], the CC50 at 168 h in data set [1] is over 50 µM.
The compound `CN[C@@H]1[C@H](O[C@@H]2O[C@H](CO)[C@@H](O)[C@H](OS(=O)(=O)O)[C@H]2O)[C@@H](O)[C@H](O[C@H]2c3cc(C)c(C(=O)N[C@H](C)C(=O)O)c(O)c3-c3c(cc4c(c3O)C(=O)c3cc(OC)cc(O)c3C4=O)[C@@H]2O)O[C@@H]1C` [PRADIMICIN S] registered an Activity in data set [2] of over 95%. Moreover, the Stability entry in data set [3] and in data set [4] was “Stable” throughout. Besides, the kd ratio in data set [5] came to 5. The ka ratio in data set [6] came out at 10.
